Only some compounds are listed: those with a hit (about 1.9% of all), similar ones and a draw of the others.
SENP1 inh: inhibitors of human SENP1 SUMO protease catalytic domain; recombinant SENP1 catalytic domain, CyPet-SUMO1-YPet FRET cleavage; inhibition, % at 10 µM; AID 624204; Q9P0U3; 360,000 compounds, 0.21% hits;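 active = inhibition at least 30% at 10 µM, raw YFP signal under a set limit, fluorescence ratio 0.5 to 1.5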;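 note: 0% = enzyme with DMSO and 100% = no enzyme wells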
Target sequence (Q9P0U3 419-644 limits assumed): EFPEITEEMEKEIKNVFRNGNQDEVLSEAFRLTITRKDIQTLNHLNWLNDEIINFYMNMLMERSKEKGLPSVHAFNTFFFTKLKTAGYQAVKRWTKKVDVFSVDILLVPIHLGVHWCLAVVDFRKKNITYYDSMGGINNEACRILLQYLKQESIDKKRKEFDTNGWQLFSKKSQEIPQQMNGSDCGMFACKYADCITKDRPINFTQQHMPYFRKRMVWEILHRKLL
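System: Recombinant human SENP1 catalytic domain, His6-tagged | Incubation: Enzyme reaction for 50 min at room temperature, dark | Medium: Tris pH 8 with BME, BSA, NP40 and catalase | Also added: 25 nM SUMO1 FRET substrate | Compound: 10 µM single point, 0.5% DMSO | Measured by: FRET fluorescence in CFP and YFP emission channels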
ADAM17 inh: inhibits human ADAM17. P78536. recombinant ADAM17, EDANS/DABCYL FRET peptide cleavage. inhibition, % at 6.95 µM. 370,000 compounds, 0.83% hits;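 active = inhibition above the mean of compounds lying between control limits plus 3 SD, set per campaign, cut at about 8.5% in these data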;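 note: 0% = DMSO-only wells as the low control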
FAS-TE inh: blocks the thioesterase domain of human fatty acid synthase; P49327; recombinant FAS-TE, OMFH fluorogenic substrate, fluorescence endpoint; inhibition, % at 15 µM; 360,000 compounds, 0.67% hits;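 active = compounds whose normalised, plate-corrected inhibition of enzyme fluorescence in the single-dose primary screen is 50% or more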;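 note: 0% = DMSO with enzyme and 100% = substrate without enzyme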
ADAM10 inh: ADAM10 inhibition, QFRET primary screen; O14672; recombinant ADAM10, EDANS/DABCYL FRET peptide cleavage, 3 h; inhibition, % at 7 µM; 370,000 compounds, 0.62% hits;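 active = inhibition above a per-campaign cutoff equal to the mean of compounds falling between control-based bounds plus 3 SD, cut at about 20% in these data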;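 note: 0% = DMSO wells while the 100% control is not disclosed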
FAS-TE inh conf: confirmation of human fatty acid synthase thioesterase inhibitors; inhibition, % at 15 µM; recombinant FAS-TE, OMFH fluorogenic substrate, fluorescence; 2,300 compounds, 45% hits; shares compounds with FAS-TE inh;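 active = compounds inhibiting the enzyme by at least 50% at 15 µM in any one of the replicates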;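 note: 0% = enzyme with DMSO only and 100% = wells lacking enzyme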
SENP1 inh conf: confirmation of human SENP1 SUMO protease inhibitors. 520 compounds, 34% hits. AID 651678. recombinant SENP1, CyPet-SUMO1-YPet FRET cleavage. shares compounds with SENP1 inh. inhibition, % at 10 µM; in the data active = inhibition mostly above about 35%, no sharp cut-off; inactive = mostly below about 32%;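 note: 0% = enzyme with DMSO and 100% = no enzyme control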
SENP1 kin conf: SENP1 (human) inhibition, kinetic confirmation | shares compounds with SENP1 inh | recombinant SENP1, CyPet-SUMO1-YPet FRET kinetic cleavage | inhibition, % at 10 µM | 520 compounds, 26% hits; in the data active = inhibition mostly above about 32%, no sharp cut-off; inactive = mostly below about 29%;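 note: 0% = DMSO with enzyme and 100% = no enzyme substrate only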
ADAM10 confirm: confirmation of inhibitors of human ADAM10; shares compounds with ADAM10 inh; ADAM10 QFRET peptide cleavage, EDANS fluorescence; inhibition, % at 6.95 µM; 2,100 compounds, 1% hits; AID 743208;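 active = inhibition above about 20% chosen separately for each screening run, limit read from the data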;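 note: 0% = DMSO wells and 100% = marimastat wells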
ADAM17 ctr: counter-screen for ADAM10 exosite inhibitors: inhibitors of human ADAM17; 2,100 compounds, 0.5% hits; inhibition, % at 6.95 µM; AID 743214; shares compounds with ADAM10 inh; ADAM17 QFRET peptide cleavage, EDANS fluorescence;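 active = mean triplicate inhibition above the solvent-only control wells' mean plus 3 SD, cut at about 12% in these data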;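 note: 0% = DMSO wells and 100% = marimastat wells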
ADAM10 counter: ADAM10 inhibition, counter-screen for ADAM17 exosite hits; recombinant ADAM10, EDANS/DABCYL FRET peptide cleavage, 3 h; inhibition, % at 6.95 µM; 2,900 compounds, 47% hits; shares compounds with ADAM17 inh; AID 743256;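 active = mean inhibition over the triplicate runs exceeds the activity threshold set in the earlier primary screen, cut at about 20% in these data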;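 note: 0% = DMSO wells and 100% = marimastat wells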
ADAM17 confirm: confirmation of inhibitors of human ADAM17; shares compounds with ADAM17 inh; recombinant ADAM17, EDANS/DABCYL QFRET peptide cleavage; inhibition, % at 6.95 µM; 2,900 compounds, 65% hits; AID 743257;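 active = mean inhibition across replicates above the hit cutoff set in the primary screen, cut at about 8.5% in these data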;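 note: 0% = DMSO wells and 100% = marimastat wells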
Active calls of the source: *; / = no result given.

SMILES	SENP1 inh	ADAM17 inh	FAS-TE inh	ADAM10 inh	SENP1 inh conf	SENP1 kin conf	others
CN(c1ccc(OCC(=O)NCCc2ccccc2)cc1)S(=O)(=O)c1ccc(Cl)cc1	-0.4	1.8	20.9	8.5	/	/
O=C(c1ccc([N+](=O)[O-])s1)N1CCc2ccccc21	55.0*	1.1	-4.6	-2.9	11.2	11.2
COc1ccc2c(c1)C(=O)N1[C@H]3c4cc(C)ccc4OC[C@@H]3[C@H](c3ccccc3)[C@]1(C)C(=O)N2	-0.6	8.9*	73.3*	13.6	/	/	FAS-TE inh conf=35.2;ADAM10 counter=5.9;ADAM17 confirm=9.6*
CCOC(=O)c1sc(N=NC2=C(O)CC(C)(C)CC2=O)c(C(=O)OCC)c1C	56.4*	-2.6	-12.1	-6.8	29.9	20.1
CCC(C)[C@H]1CNC(=O)C(=O)N1CCc1cccc2ccccc12 (some centres not stated)	-1.4	-4.9	-2.1	-5.1	/	/
CC(C)N1Cc2nnn(Cc3ccccc3)c2-c2ccccc2S1(=O)=O	/	0.6	/	5.0	/	/
Nc1ccccc1C=C1Cc2ccccc2C1=O	56.1*	-7.4	-5.2	-15.4	9.6	-4.8
O=[N+]([O-])c1ccc(-c2nc(Nc3cccc(O)c3)c3ccccc3n2)cc1	-0.2	12.7*	56.3*	30.9*	/	/	FAS-TE inh conf=54.4*;ADAM10 confirm=6.2;ADAM17 ctr=2.4;ADAM10 counter=33.8*;ADAM17 confirm=16.7*
COc1ccccc1N1CCN(C(=O)c2cc3c(C)nn(-c4ccccc4)c3s2)CC1	/	2.2	/	0.5	/	/
O=[N+]([O-])c1ccc(C(O)C(CO)NC(=S)Nc2ccccc2)cc1 (configuration not stated)	-1.2	8.8*	59.4*	12.5	/	/	FAS-TE inh conf=55.3*;ADAM10 counter=-6.0;ADAM17 confirm=-2.9
O=C(c1ccc2c(c1)OCCO2)N1CCN(c2ccc(C(F)(F)F)cn2)CC1	1.2	-5.5	0.8	-11.1	/	/
CCc1cc2c(nc1CC)CCCN2S(=O)(=O)c1ccccc1	/	-1.6	/	-5.9	/	/
CC(=O)CC[C@H]1CC[C@]2(CCCN(S(=O)(=O)C3CCCCC3)C2)O1	/	-2.1	/	-9.1	/	/
Cc1ccc2cc3c(N)c(C(=O)N4CCOCC4)sc3nc2c1	46.9*	-5.5	-0.1	-7.4	40.1*	28.2
CCN1C(=O)c2cccc3c(NC(=O)c4cccc(N5C(=O)CCC5=O)c4)ccc1c23	57.8*	-3.2	-7.8	2.9	43.5*	28.4
COc1ccc(NC(=O)C2Cc3c(-c4ccccc4Oc4ccccc4)ccnc3O2)cc1OC (configuration not stated)	-2.4	3.2	11.4	17.2	/	/
COc1ccc([C@@H]2[C@@H]3C(=O)N(C(C)(C)C)C(=O)[C@@H]3[C@]3(Cc4ccccc4)C(=O)N(c4cccc(Cl)c4)C(=O)N23)cc1	3.3	9.8*	78.7*	36.7*	/	/	FAS-TE inh conf=9.4;ADAM10 confirm=4.3;ADAM17 ctr=1.8;ADAM10 counter=25.6*;ADAM17 confirm=14.6*
Cc1ccc2cc(/C=C(\C#N)C(N)=O)c(N3CCCCC3)nc2c1	75.2*	-10.7	21.6	-23.5	49.7*	38.5*
Cc1ccc(C(=O)Oc2cccc(NC(=O)c3ccco3)c2)cc1S(=O)(=O)N1CCC(C)CC1	0.6	7.2	20.3	12.8	/	/
